# Laboratory results reported in ChEMBL document CHEMBL1125356, “Synthesis and evaluation of novel spermidine derivatives as targeted cancer chemotherapeutic agents” (J Med Chem, 1992).
# Assays:
# B16 [1] = assay: The compound was tested for inhibition of B16-BL6 melanoma cells growing in culture with 0.25 mM DFMO.; format: functional, cell-based; conditions: Mus musculus
# B16 [2] = assay: The compound was tested for inhibition of B16-BL6 melanoma cells growing in culture.; format: functional, cell-based; conditions: Mus musculus
# B16 [3] = assay: The compound was tested in vitro for inhibition of cell growth on the B16-BL6 melanoma cells at 0.0(mM)conc.; format: functional, Mus musculus
# B16 [4] = assay: The compound was tested in vitro for inhibition of cell growth on the B16-BL6 melanoma cells at 0.1(mM)conc.; format: functional, Mus musculus
# B16 [5] = assay: The compound was tested in vitro for inhibition of cell growth on the B16-BL6 melanoma cells at 0.25(mM)conc.; format: functional, Mus musculus
# B16 [6] = assay: The compound was tested in vitro for inhibition of cell growth on the B16-BL6 melanoma cells at 0.5(mM)conc.; format: functional, Mus musculus
# B16 [7] = assay: The compound was tested in vitro for inhibition of cell growth on the B16-BL6 melanoma cells at 0.75(mM)conc.; format: functional, Mus musculus
# B16 [8] = assay: The compound was tested in vitro for inhibition of cell growth on the B16-BL6 melanoma cells at 1.0(mM)conc.; format: functional, Mus musculus
# B16 [9] = assay: The compound was tested on [3H]spermidine uptake into BL6 cells at 0.5(mM)conc; format: functional, Mus musculus
# Outline: (§1)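 B16-BL6 melanoma cells were grown in DMEM with 10% heat-inactivated FBS, pyruvate, nonessential amino acids, glutamine, vitamins and 5 μg/mL insulin at […] in 5% CO2. They were pretreated with DFMO at 0–1.0 mM, then [3H]spermidine uptake was read as cpm per million cells. Values are mean ± SEM, compared by Duncan's and LSD tests.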
# B16 [10] = assay: The compound was tested on [3H]-spermidine uptake into BL6 cells at 0.75(mM)conc; format: functional, Mus musculus; outline: as §1
# B16 [11] = assay: The compound was tested on [3H]spermidine uptake into BL6 cells at 1.0(mM)conc; format: functional, Mus musculus; outline: as §1
# B16 [12] = assay: The compound was tested on spermidine content of the cells at 0.1(mM)conc; format: functional, Mus musculus
# Outline: (§2)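 B16-BL6 cells were cultured in supplemented DMEM and pretreated with DFMO at 0–1.0 mM. Cells were PBS-washed and pelleted, then extracted in 0.3 M perchloric acid with 1,6-hexanediamine internal standard (10 nmol per million cells). Extracts were benzoylated before the column and run by reversed-phase HPLC on a C8 cartridge at ambient temperature, 1.5 mL/min. Quantitation used a 0.05–10 nmol/mL standard curve.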
# B16 [13] = assay: The compound was tested on spermidine content of the cells at 0.25(mM)conc; format: functional, Mus musculus; outline: as §2
# B16 [14] = assay: The compound was tested on spermidine content of the cells at 0.5 mM) conc; format: functional, Mus musculus; outline: as §2
# B16 [15] = assay: The compound was tested on spermidine content of the cells at 0.75(mM)conc; format: functional, Mus musculus; outline: as §2
# B16 [16] = assay: The compound was tested on spermidine content of the cells at 1.0(mM)conc; format: functional, Mus musculus; outline: as §2
# B16 [17] = assay: The compound was tested on [3H]spermidine uptake into BL6 cells at 0.0(mM)conc; format: functional, Mus musculus; outline: as §1
# B16 [18] = assay: The compound was tested on [3H]-spermidine uptake into BL6 cells at 0.1(mM)conc; format: functional, Mus musculus; outline: as §1
# B16 [19] = assay: The compound was tested on spermidine content of the cells at 0.0(mM)conc; format: functional, Mus musculus; outline: as §2
# B16 [20] = assay: The compound was tested on [3H]spermidine uptake into BL6 cells at 0.25(mM)conc; format: functional, Mus musculus; outline: as §1
smiles,measurement,setting,value
O=C(O)CCCc1ccc(N(CCCl)CCCl)cc1 [CHLORAMBUCIL],IC50,B16 [1],280 µM
same,IC50,B16 [2],220 µM
NCCCC(N)(C(=O)O)C(F)F (stereo unspecified) [EFLORNITHINE],Cell growth,B16 [3],2430000 number of cells ml-1
same,Cell growth,B16 [4],2180000 number of cells ml-1
same,Cell growth,B16 [5],1940000 number of cells ml-1
same,Cell growth,B16 [6],1090000 number of cells ml-1
same,Cell growth,B16 [7],1330000 number of cells ml-1
same,Cell growth,B16 [8],1480000 number of cells ml-1
same,cpm/million cells,B16 [9],214540
same,cpm/million cells,B16 [10],226404
same,cpm/million cells,B16 [11],250160
same,Spermidine concentration,B16 [12],0.6 nM (10e6*cells)-1
same,Spermidine concentration,B16 [13],0.34 nM (10e6*cells)-1
same,Spermidine concentration,B16 [14],0.55 nM (10e6*cells)-1
same,Spermidine concentration,B16 [15],0.52 nM (10e6*cells)-1
same,Spermidine concentration,B16 [16],0.35 nM (10e6*cells)-1
same,cpm/million cells,B16 [17],146600
same,cpm/million cells,B16 [18],221610
same,Spermidine concentration,B16 [19],2.07 nM (10e6*cells)-1
same,cpm/million cells,B16 [20],219910
CC(=O)NCCc1ccc(O)c(O)c1,IC50,B16 [1],2060 µM
same,IC50,B16 [2],1220 µM
NCCCNC(CCCN)C(=O)NCCc1ccc(N(CCCl)CCCl)cc1 (stereo unspecified),IC50,B16 [1],512 µM
same,IC50,B16 [2],333 µM
NCCCNC(CCCN)C(=O)NCCc1ccc(O)c(O)c1 (stereo unspecified),IC50,B16 [1],1310 µM
same,IC50,B16 [2],1230 µM
